This note sets out measurements from publication PMC3496166 (Scientific Reports, 2012).

Data set [1] has as its target EF-G (Escherichia coli, UniProt P0A6M8). The data set is described as follows: isothermal titration calorimetry. It is filed as binding. In a few lines: (§1)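 Assay used 6His-tagged E. coli protein, purified with an added Ni-NTA step. ITC ran at 5 or 25°C in pH 7.5 phosphate buffer (5 mM K2HPO4, 95 mM KCl, 5 mM MgCl2, 1 mM DTT, 10% glycerol). G nucleotide or 27-nt SRL RNA (50–500 μM in syringe) was titrated into protein (5–40 μM in cell), some runs with 500 μM nucleotide or 200 μM SRL added. Dilution heat subtracted; one-site nonlinear fit.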

Data set [2] concerns the target IF2 (Escherichia coli, UniProt P0A705). Nature of the data set: isothermal titration calorimetry. It is filed as binding. A digest of the protocol: as §1
The target of data set [3] is T1, IF2 (E. coli, UniProt P0A705 1-890). The data set is described as follows: ITC.
T1 sequence (P0A705 whole entry): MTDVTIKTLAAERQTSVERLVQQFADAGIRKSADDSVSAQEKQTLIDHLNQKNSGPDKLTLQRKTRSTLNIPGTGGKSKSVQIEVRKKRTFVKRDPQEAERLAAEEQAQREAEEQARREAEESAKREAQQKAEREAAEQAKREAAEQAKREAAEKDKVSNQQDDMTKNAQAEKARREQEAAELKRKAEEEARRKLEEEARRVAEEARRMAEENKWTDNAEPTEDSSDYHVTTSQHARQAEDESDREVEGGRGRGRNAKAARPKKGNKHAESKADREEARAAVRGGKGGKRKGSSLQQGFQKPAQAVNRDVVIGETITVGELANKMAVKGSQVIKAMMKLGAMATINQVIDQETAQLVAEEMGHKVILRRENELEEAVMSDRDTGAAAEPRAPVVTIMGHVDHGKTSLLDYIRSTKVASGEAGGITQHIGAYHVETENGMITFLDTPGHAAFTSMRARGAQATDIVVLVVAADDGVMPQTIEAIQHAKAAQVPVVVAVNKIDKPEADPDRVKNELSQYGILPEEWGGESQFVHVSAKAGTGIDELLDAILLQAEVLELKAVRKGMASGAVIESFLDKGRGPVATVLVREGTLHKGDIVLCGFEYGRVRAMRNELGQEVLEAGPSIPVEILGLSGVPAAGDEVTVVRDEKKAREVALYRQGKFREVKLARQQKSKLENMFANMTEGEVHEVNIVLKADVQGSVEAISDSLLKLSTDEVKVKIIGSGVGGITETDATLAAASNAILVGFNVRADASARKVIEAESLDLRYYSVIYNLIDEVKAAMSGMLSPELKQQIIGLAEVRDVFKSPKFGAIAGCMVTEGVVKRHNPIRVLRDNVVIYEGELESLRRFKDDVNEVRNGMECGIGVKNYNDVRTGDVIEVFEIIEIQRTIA
Data set [4] addresses T2, EF-G (E. coli, UniProt P0A6M8 1-704). Nature of the data set: ITC.
Data set [5] deals with T2, EF-G. The data set is described as follows: ITC. The source holds these as a separate data set.
Data set [6] concerns the target T1, IF2. Nature of the data set: ITC. The source holds these as a separate data set.
For data set [7], the target named is T2, EF-G. Nature of the data set: ITC. The source holds these as a separate data set.

Read-outs that look alike come from different tables or passages of the source.

T2 sequence (P0A6M8 whole entry): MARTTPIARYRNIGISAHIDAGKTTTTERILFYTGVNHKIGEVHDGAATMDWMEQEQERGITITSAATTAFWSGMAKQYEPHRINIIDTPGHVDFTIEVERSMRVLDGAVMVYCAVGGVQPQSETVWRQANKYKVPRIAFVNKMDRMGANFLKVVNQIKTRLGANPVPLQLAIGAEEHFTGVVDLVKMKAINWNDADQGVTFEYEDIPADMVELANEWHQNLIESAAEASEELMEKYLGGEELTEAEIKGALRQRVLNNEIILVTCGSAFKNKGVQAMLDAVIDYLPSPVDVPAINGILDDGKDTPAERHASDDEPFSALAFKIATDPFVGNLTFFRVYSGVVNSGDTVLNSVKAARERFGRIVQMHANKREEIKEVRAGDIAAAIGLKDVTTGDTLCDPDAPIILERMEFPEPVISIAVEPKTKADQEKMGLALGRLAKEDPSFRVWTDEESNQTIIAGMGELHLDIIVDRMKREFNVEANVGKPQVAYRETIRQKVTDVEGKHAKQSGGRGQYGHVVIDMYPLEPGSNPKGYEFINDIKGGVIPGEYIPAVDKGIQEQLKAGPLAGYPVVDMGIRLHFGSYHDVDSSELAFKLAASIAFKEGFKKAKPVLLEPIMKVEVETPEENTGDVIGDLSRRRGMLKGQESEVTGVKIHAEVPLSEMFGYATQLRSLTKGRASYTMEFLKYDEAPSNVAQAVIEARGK
EF-G (Escherichia coli, UniProt P0A6M8), sequence (P0A6M8 2-704): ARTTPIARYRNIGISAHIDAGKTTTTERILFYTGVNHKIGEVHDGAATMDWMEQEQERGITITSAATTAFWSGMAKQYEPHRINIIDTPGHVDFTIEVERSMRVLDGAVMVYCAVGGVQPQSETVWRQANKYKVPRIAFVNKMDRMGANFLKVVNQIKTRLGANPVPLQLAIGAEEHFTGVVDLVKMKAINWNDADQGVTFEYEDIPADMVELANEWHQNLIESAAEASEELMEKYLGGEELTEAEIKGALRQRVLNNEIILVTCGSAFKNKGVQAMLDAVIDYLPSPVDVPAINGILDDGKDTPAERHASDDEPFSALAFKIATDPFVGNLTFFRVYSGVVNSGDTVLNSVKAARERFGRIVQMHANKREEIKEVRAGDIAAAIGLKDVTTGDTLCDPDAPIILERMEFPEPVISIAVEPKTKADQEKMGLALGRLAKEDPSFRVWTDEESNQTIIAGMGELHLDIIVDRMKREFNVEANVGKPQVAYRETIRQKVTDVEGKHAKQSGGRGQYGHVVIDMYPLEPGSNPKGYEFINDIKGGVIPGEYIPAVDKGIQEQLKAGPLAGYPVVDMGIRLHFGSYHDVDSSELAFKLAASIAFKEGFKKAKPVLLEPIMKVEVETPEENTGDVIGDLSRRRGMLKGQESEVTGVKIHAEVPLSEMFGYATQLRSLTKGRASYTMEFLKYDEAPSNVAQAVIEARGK
IF2 (Escherichia coli, UniProt P0A705), sequence (P0A705 whole entry): as the sequence (P0A705 whole entry) above

For the molecule `Nc1nc2c(ncn2[C@@H]2O[C@H](COP(=O)(O)OP(=O)(O)O)[C@@H](O)[C@H]2O)c(=O)[nH]1` [GDP], the Kd on EF-G [1] was 1800 nM; on IF2 [2] it was 1.6 µM.

`Nc1nc2c(ncn2[C@@H]2O[C@H](COP(=O)(O)OP(=O)(O)OP(=O)(O)O)[C@@H](O)[C@H]2O)c(=O)[nH]1` [GTP]: the Kd on EF-G [1] came out at 2700 nM; on IF2 [2] it was 6.7 µM.

Regarding GGGCUCCUAGUACGAGAGGACCGGAGU (structured_RNA) [SRL RNA wt (27 nt)], the dissociation constant (Kd) was determined as 1000 nM in the data set with IF2 [3]; 3.7 µM with EF-G [4]; 5.9 µM in the data set with EF-G [5]; 670 nM with IF2 [6]; 4.2 µM in the data set with EF-G [7].
